{"source": "ChEMBL document CHEMBL3046951", "about": "“Volatile constituents from the leaves of Callicarpa japonica Thunb. and their antibacterial activities” (2004)", "type_in_all_cases": "functional", "key": {"Listeria monocytogenes": {"system": "Listeria monocytogenes", "experiment": "Antimicrobial activity against Listeria monocytogenes ATCC 19111 assessed as growth inhibition rate at 9.84 mg/l after 72 hr by spectrophotometry", "conditions": "ATCC 19111, 72 h, read-out: GI", "how_it_was_run": "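Pure volatile compounds (>95% purity) tested on Listeria monocytogenes ATCC 19111 in tryptic soy broth at 30 °C. Inoculum: 24 h culture subcultured (0.1 mL into 9.9 mL broth) and grown 18 h. Growth followed by Bioscreen C optical density every 24 h for 72 h against a 10% Tween 80 control.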"}, "Staphylococcus aureus": {"system": "Staphylococcus aureus", "experiment": "Antimicrobial activity against Staphylococcus aureus ATCC 25923 assessed as growth inhibition rate at 9.84 mg/l after 72 hr by spectrophotometry", "conditions": "ATCC 25923, 72 h, read-out: GI"}, "Vibrio parahaemolyticus": {"system": "Vibrio parahaemolyticus", "experiment": "Antimicrobial activity against Vibrio parahaemolyticus ATCC 33844 assessed as growth inhibition rate at 9.84 mg/l after 72 hr by spectrophotometry", "conditions": "ATCC 33844, 72 h, read-out: GI"}, "Escherichia coli": {"system": "Escherichia coli", "experiment": "Antimicrobial activity against Escherichia coli O157:H7 ATCC 43894 assessed as growth inhibition rate at 9.84 mg/l after 72 hr by spectrophotometry", "conditions": "O157:H7 ATCC 43894, 72 h, read-out: GI", "how_it_was_run": "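Authentic volatiles (>95% purity; 2,4-heptadienal 90%) tested against 18 h subcultures. Growth media: E. coli O157:H7 and S. aureus in tryptic soy broth at 37 °C; L. monocytogenes in tryptic soy broth at 30 °C; V. parahaemolyticus in tryptic soy broth + 3% NaCl at 37 °C; S. typhimurium in nutrient broth at 30 °C. Bioscreen C OD every 24 h for 72 h versus 10% Tween 80 control.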"}, "Salmonella typhimurium": {"system": "Salmonella typhimurium", "experiment": "Antimicrobial activity against Salmonella enterica subsp. enterica serovar Typhimurium ATCC 14028 assessed as growth inhibition rate at 9.84 mg/l after 72 hr by spectrophotometry", "conditions": "ATCC 14028, 72 h, read-out: GI"}, "Bacillus cereus": {"system": "Bacillus cereus", "experiment": "Antimicrobial activity against Bacillus cereus ATCC 11778 assessed as growth inhibition rate at 9.84 mg/l after 72 hr by spectrophotometry", "conditions": "ATCC 11778, 72 h, read-out: GI", "how_it_was_run": "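Pure volatile compounds (>95% purity) from the leaf extract were tested against B. cereus grown at 30 °C in nutrient broth from an 18 h subculture. Optical density was read in a Bioscreen C every 24 h over 72 h, and activity was compared with a 10% Tween 80 control.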"}}}
{"smiles": "CCCCCCO", "note": "[1-HEXANOL]", "values": [{"measurement": "inhibition of growth at 9.84 µg/mL", "setting": "Listeria monocytogenes", "value": 4.2, "unit": "%"}, {"measurement": "inhibition of growth at 9.84 µg/mL", "setting": "Staphylococcus aureus", "value": 6.9, "unit": "%"}, {"measurement": "inhibition of growth at 9.84 µg/mL", "setting": "Vibrio parahaemolyticus", "value": 27.1, "unit": "%"}, {"measurement": "inhibition of growth at 9.84 µg/mL", "setting": "Escherichia coli", "value": 16.9, "unit": "%"}, {"measurement": "inhibition of growth at 9.84 µg/mL", "setting": "Salmonella typhimurium", "value": 23.3, "unit": "%"}, {"measurement": "inhibition of growth at 9.84 µg/mL", "setting": "Bacillus cereus", "value": 3.6, "unit": "%"}]}
